This note sets out measurements from PubChem BioAssay.

Assay [1] in a line: inhibitors of TNFa-induced NFkB p65 translocation, primary screen, imaging, HUVEC, MLSMR starter and 10KST1 sets (AID 438).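 Also: compound added about 3h40 before a 20 min TNFalpha stimulation.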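 As to inhibition: signal is the nuclear over cytoplasmic p65 intensity ratio per well.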 Conditions: HUVEC TNFa-induced p65 nuclear translocation; cell count: measured here: nuclei count (cytotoxicity indicator), at 2.08 µM; inhibition: at 2 µM, stronger effect = higher value, 0% TNFa-plus-vehicle, 100% no-TNFa wells.
A short description of assay [2]: reduction of polyQ htt aggregates in cells – imaging, exon1htt(103Q)mCFP cells, high-content imaging, primary screen (AID 483;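 active = visual image review flags a hit and inhibition of aggregation exceeds 20%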;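 also: compound exposure lasted 3 days before fixation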;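 as to nuclei count: percent of the per-plate median nuclei count of sample wells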). Conditions: exon1htt(103Q)mCFP cell line, aggregate imaging, at 2 µM; inhibition of aggregation: stronger effect = higher value; nuclei count: measured here: cell count, toxicity.
Assay [3] is described as follows: endothelial E-selectin expression blockers – imaging, HUVEC, immunofluorescence, MLSMR starter and 10KST1 sets, primary screen (AID 487;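 active = visually confirmed hit in the image check and inhibition above 20%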;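 as to inhibition: signal is fraction of cell area covered by stained E-selectin grains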;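 as to nuclei count: 100% = median nuclei count of all wells on the same plate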). Conditions: HUVEC TNFalpha-induced E-selectin immunofluorescence imaging, at 2 µM; inhibition: stronger effect = higher value; nuclei count: measured here: cell number, toxicity.
Assay [4] concerns the target Voltage-gated potassium channel subunit beta-2 (Rattus norvegicus) (UniProt P62483). The experiment in a line: inhibitors of rat Kvbeta2 reductase activity – biochemical, NADPH fluorescence, primary screen (AID 622;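 active = fluorescence slope higher than the sample average by over 3 SD, cut at about -0.22 in these data, passing the limit was not always enough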;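 also: slope of raw intensity against log time taken from 70 to 1610 s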). The settings on record: recombinant KvBeta, 4-cyanobenzaldehyde reduction, at 10 µM, stronger effect = higher value.
The target is the same in assay [5]. The experiment in a line: enhancers of rat Kvbeta2 NADPH turnover – biochemical, NADPH fluorescence, primary screen (AID 623;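 active = NADPH fluorescence slope more negative than the mean of all samples by about 3 SD, 99.7% confidence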;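 also: fluorescence intensity change per second fitted from 20 to 320 s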). The settings on record: Recombinant KvBeta, NADPH fluorescence decrease slope, 10 min; at 10 µM; stronger effect = lower value.
Assay [6] concerns the target Muscarinic acetylcholine receptor M4 (Homo sapiens) (UniProt P08173). Kind of assay: M4-linked GIRK flux change, two-sided – cell-based, HEK293 M4/GIRK, thallium flux, BTC-AM, M4 allosteric agonist project, primary screen (AID 625;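 active = fluorescence slope after compound addition differing from the mean of all tested samples at 99.7% confidence, mostly higher but some lower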;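 also: thallium influx through GIRK channels coupled to M4 in HEK293 cells with BTC-AM dye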). Conditions: at 10 µM, actives lie on both sides. A digest of the protocol:
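Material: HEK293 cells with M4 receptor and GIRK channels; Times: cells overnight at 37 °C, BTC-AM loading 1 h, reads 2 min total; Technique: kinetic BTC-AM fluorescence sampled at 1 Hz, 10 s pre-addition baseline; Read-out basis: slope over 15–24 s of trace normalized to starting intensity; Controls: carbachol positive, DMSO negative.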

Assay [7] in a line: blockers of RIG-like receptor reporter activation – cell-based, Sendai virus stimulus, luciferase, 10K MLSCN set, TLR/RLR signaling modifier project, primary screen (AID 602276;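 active = inhibition at or above 50% at 10 µM; inactive = inhibition below 50%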;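 also: firefly luciferase from ISG56 promoter only with Renilla not read in this screen; 0% = Sendai virus plus DMSO and 100% = medium plus DMSO without virus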). Conditions: HEK293 RL24 IRF3 luciferase reporter, at 10 µM, stronger effect = higher value.
The nature of assay [8]: TLR3 IRF3 reporter activation blockers – cell-based, poly I:C stimulus, luciferase, 10K MLSCN set, primary screen (AID 602277;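 active = inhibition of the reporter signal at or above 50%; inactive = inhibition below 50%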). Conditions: HEK293-TLR3 RL24 IRF3 luciferase reporter, at 10 µM, stronger effect = higher value.

Activity calls are given as the source filed them.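 The calls were made as follows, unless noted: active = inhibition above 20% together with a positive visual image hit; inconclusive = visual image hit but inhibition not above 20%; inactive = no visual image hit.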

Sequence of Voltage-gated potassium channel subunit beta-2 (Rattus norvegicus) (P62483 whole entry, looked up): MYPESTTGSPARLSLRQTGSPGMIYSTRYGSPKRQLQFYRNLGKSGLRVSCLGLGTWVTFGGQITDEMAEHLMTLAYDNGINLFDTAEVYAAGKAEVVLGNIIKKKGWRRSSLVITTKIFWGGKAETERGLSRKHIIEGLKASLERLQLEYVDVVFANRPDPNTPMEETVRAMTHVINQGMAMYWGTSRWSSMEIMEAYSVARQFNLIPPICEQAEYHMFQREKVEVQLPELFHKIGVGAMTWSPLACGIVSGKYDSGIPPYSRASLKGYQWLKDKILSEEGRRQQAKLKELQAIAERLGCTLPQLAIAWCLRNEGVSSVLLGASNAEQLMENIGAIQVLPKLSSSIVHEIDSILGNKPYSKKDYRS
Sequence of Muscarinic acetylcholine receptor M4 (Homo sapiens) (P08173 whole entry, looked up): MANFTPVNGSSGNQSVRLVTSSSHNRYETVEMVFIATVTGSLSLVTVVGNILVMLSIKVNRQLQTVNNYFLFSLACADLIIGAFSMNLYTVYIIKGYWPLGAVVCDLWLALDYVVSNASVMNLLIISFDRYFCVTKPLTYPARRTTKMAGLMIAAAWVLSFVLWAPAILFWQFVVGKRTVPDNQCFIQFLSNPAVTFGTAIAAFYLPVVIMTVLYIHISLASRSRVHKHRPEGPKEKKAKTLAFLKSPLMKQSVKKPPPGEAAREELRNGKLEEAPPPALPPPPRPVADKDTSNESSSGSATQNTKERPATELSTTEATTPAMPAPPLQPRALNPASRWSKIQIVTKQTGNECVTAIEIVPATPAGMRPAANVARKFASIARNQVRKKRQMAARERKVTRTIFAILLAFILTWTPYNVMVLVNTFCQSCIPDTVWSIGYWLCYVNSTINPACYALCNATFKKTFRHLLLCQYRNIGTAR

`CC(C)(C)C(=O)N=C1SC2CS(=O)(=O)CC2N1c1ccc2c(c1)OCO2` (centres undefined): the cell count in assay [1] amounted to 454. Also, the inhibition in assay [1] was 5.8% (inactive); in assay [3], 6.6% (inactive); in assay [7] it was -0.393% (inactive); in assay [8] it was 7.75% (inactive). The inhibition of aggregation in assay [2] was 2% (inactive). Also, the nuclei count was determined as 96.6% in assay [2] and 132% in assay [3]. In addition, the fluorescence slope is -0.546 (inactive) in assay [4] and 0.0052 (inactive) in assay [6]. For the same compound, the NADPH fluorescence slope in assay [5] is -4.1e-05 (inactive).

With `C[C@H](NC(=O)Nc1ccccc1F)C(=O)O`, the cell count in assay [1] came out at 294. In addition, the inhibition was -8.5% (inactive) in assay [1], -78.4% (inactive) in assay [3], 14.6% (inactive) in assay [7] and 24.2% (inactive) in assay [8]. Moreover, in assay [2], the inhibition of aggregation was 4.9% (inactive). Besides, the results for the nuclei count in assay [2] and in assay [3] were 86% and 138%, respectively. Also, the results for the fluorescence slope in assay [4] and in assay [6] were -0.602 (inactive) and 0.00462 (inactive), respectively. Moreover, the NADPH fluorescence slope in assay [5] is 5.1e-05 (inactive).

Consider `COc1ccc(N2CCN(C(c3cccc(OC)c3OC)c3nnnn3C3CCCC3)CC2)cc1` (centres undefined), for which the cell count in assay [1] worked out at 709. The inhibition was 20% (inactive) in assay [1], 36.9% (inactive) in assay [3], -1.29% (inactive) in assay [7] and 21.9% (inactive) in assay [8]. Also, in assay [2], the inhibition of aggregation was -7.2% (inactive). Besides, the nuclei count was found to be 96.3% in assay [2] and 76.2% in assay [3]. For the same compound, the fluorescence slope in assay [4] is -0.508 (inactive); in assay [6] it was 0.00439 (inactive). In addition, in assay [5], the NADPH fluorescence slope was 9.8e-05 (inactive).

For `O=c1c(-c2ccc(F)cc2)coc2c3c(ccc12)OCCO3`, the cell count in assay [1] came to 337. The inhibition in assay [1] is 0.7% (inactive); in assay [3], -65.5% (inactive); in assay [7] it was -29.6% (inactive); in assay [8] it was -86.4% (inactive). The inhibition of aggregation in assay [2] was 14.4% (inactive). In addition, the nuclei count in assay [2] was determined as 131%; in assay [3] it was 124%. The fluorescence slope was -0.501 (inactive) in assay [4] and 0.00582 (inactive) in assay [6]. Also, in assay [5], the NADPH fluorescence slope is -0.000205 (inactive).

On to `Cc1ccc(CNC(=O)CCCn2c(=O)c3ccccc3n(CC(=O)NCc3ccco3)c2=O)cc1`, for which the cell count in assay [1] was 451. In addition, the inhibition in assay [1] was -11.1% (inactive); in assay [3], -76.5% (inactive); in assay [7], -6.73% (inactive); in assay [8], -15.2% (inactive). For the same compound, the inhibition of aggregation in assay [2] was -4% (inactive). Further, the nuclei count worked out at 114% in assay [2] and 97.1% in assay [3]. The fluorescence slope in assay [4] is -0.509 (inactive); in assay [6], 0.00296 (inactive). In assay [5], the NADPH fluorescence slope is -0.000209 (inactive).

Consider `O=c1c2ccccc2nnn1CSc1nc2cc(Cl)ccc2c(=O)n1Cc1ccco1`, for which the cell count in assay [1] turned out to be 386. Moreover, the inhibition is 12.2% (inactive) in assay [1], -101% (inactive) in assay [3], -18.1% (inactive) in assay [7] and -12.2% (inactive) in assay [8]. Moreover, the inhibition of aggregation in assay [2] was 7.5% (inactive). Further, the figures for the nuclei count in assay [2] and in assay [3] were 76% and 113%, respectively. Further, the fluorescence slope in assay [4] was -0.56 (inactive); in assay [6], 0.00813 (inactive). The NADPH fluorescence slope in assay [5] was -5e-05 (inactive).

With `Cc1cc(-c2ccccc2)c2c3c(cn2n1)c(=O)n(C)c(=O)n3C`, the cell count in assay [1] amounted to 386. Further, the inhibition was 2% (inactive) in assay [1], -14.4% (inactive) in assay [3], 17.8% (inactive) in assay [7] and 27.8% (inactive) in assay [8]. For the same compound, the inhibition of aggregation in assay [2] is -0.2% (inactive). Also, the nuclei count was 116% in assay [2] and 86.7% in assay [3]. The fluorescence slope is -0.59 (inactive) in assay [4] and 0.00111 (inactive) in assay [6]. In addition, in assay [5], the NADPH fluorescence slope is -1.7e-06 (inactive).

As to `O=C(NCc1ccc2c(c1)OCO2)c1cc2n(n1)C(C(F)(F)F)CC(c1ccc3c(c1)OCO3)N2` (centres undefined), in assay [1], the cell count was found to be 407. Further, the inhibition is -1.6% (inactive) in assay [1], -32% (inactive) in assay [3], 18.5% (inactive) in assay [7] and 24.4% (inactive) in assay [8]. Moreover, the inhibition of aggregation in assay [2] was 26.5% (inactive). Besides, the nuclei count was determined as 89.1% in assay [2] and 106% in assay [3]. Further, the fluorescence slope in assay [4] is -0.558 (inactive); in assay [6], 0.0053 (inactive). In assay [5], the NADPH fluorescence slope is -4.2e-05 (inactive).

`CCOC(=O)CCCn1nc(C)n2c(cc3sccc32)c1=O`: the cell count in assay [1] is 563. In addition, the inhibition is -3.2% (inactive) in assay [1], -28.3% (inactive) in assay [3], -11.6% (inactive) in assay [7] and -28.8% (inactive) in assay [8]. Moreover, the inhibition of aggregation in assay [2] is -1.6% (inactive). The nuclei count in assay [2] and in assay [3] was 119% each time. Moreover, the fluorescence slope in assay [4] was -0.406 (inactive); in assay [6], 0.00716 (inactive). Also, the NADPH fluorescence slope in assay [5] was 8.7e-05 (inactive).

In the case of `CSc1n[nH]c(NCc2ccccc2)n1`, the cell count in assay [1] was determined as 278. Further, the inhibition in assay [1] is 0.2% (inactive); in assay [3] it was -70.1% (inactive); in assay [7] it was 6.09% (inactive); in assay [8], -2.54% (inactive). For the same compound, the inhibition of aggregation in assay [2] was 10.1% (inactive). Moreover, the nuclei count was 70.6% in assay [2] and 119% in assay [3]. Also, the fluorescence slope in assay [4] is -0.482 (inactive); in assay [6], 0.00548 (inactive). Moreover, the NADPH fluorescence slope in assay [5] is -1.9e-05 (inactive).

On to `Cc1ccc(CC23CN4CCN(CC(C4)C2O)C3)c(C)c1` (centres undefined), for which the cell count in assay [1] amounted to 435. For the same compound, the inhibition in assay [1] is 0% (inactive); in assay [3], -40.9% (inactive); in assay [7], 18.9% (inactive); in assay [8], 14.1% (inactive). For the same compound, the inhibition of aggregation in assay [2] is 2% (inactive). The figures for the nuclei count in assay [2] and in assay [3] were 107% and 116%, respectively. For the same compound, the values for the fluorescence slope in assay [4] and in assay [6] were -0.494 (inactive) and 0.0044 (inactive), respectively. Also, the NADPH fluorescence slope in assay [5] was -2.9e-05 (inactive).

With `CCOC(=O)N1CCN(S(=O)(=O)c2ccc(Br)s2)CC1`, the cell count in assay [1] was 350. In addition, the inhibition in assay [1] is -8.6% (inactive); in assay [3], -27.3% (inactive); in assay [7], 21.3% (inactive); in assay [8], 11.6% (inactive). Besides, in assay [2], the inhibition of aggregation was -13.3% (inactive). Besides, the figures for the nuclei count in assay [2] and in assay [3] were 84.3% and 98.6%, respectively. Also, the fluorescence slope was -0.553 (inactive) in assay [4] and 0.00427 (inactive) in assay [6]. Also, the NADPH fluorescence slope in assay [5] was -1.3e-06 (inactive).

In the case of `Cn1c(Cc2cccs2)nnc1SCC(=O)N1CCc2ccccc21`, the cell count in assay [1] came to 369. In addition, the inhibition in assay [1] was -1.8% (inactive); in assay [3] it was -67.8% (inactive); in assay [7], 8.51% (inactive); in assay [8], 16.5% (inactive). Also, the inhibition of aggregation in assay [2] is 14.1% (inactive). Further, the nuclei count in assay [2] was 93.4%; in assay [3], 93.3%. Moreover, the results for the fluorescence slope in assay [4] and in assay [6] were -0.479 (inactive) and 0.00472 (inactive), respectively. Moreover, in assay [5], the NADPH fluorescence slope is -6.1e-05 (inactive).

Regarding `CCCCn1c(SCc2cccnc2)nc2c1c(=O)n(C)c(=O)n2C`, the cell count in assay [1] was 502. Besides, the inhibition in assay [1] is -7.2% (inactive); in assay [3], -15.9% (inactive); in assay [7], -4.82% (inactive); in assay [8], 0.323% (inactive). Moreover, the inhibition of aggregation in assay [2] was 27.2% (inactive). The nuclei count in assay [2] amounted to 90.8%; in assay [3], 198%. In addition, the fluorescence slope in assay [4] is -0.511 (inactive); in assay [6], 0.00468 (inactive). In addition, in assay [5], the NADPH fluorescence slope was -3.3e-05 (inactive).
